Measurements as given in ChEMBL document CHEMBL1138596, “Synthesis and biological evaluation of novel 4-(hetero) aryl-2-piperazino quinazolines as anti-leishmanial and anti-proliferative agents” (Bioorg Med Chem Lett, 2009).
In brackets after ≈: the same amount, converted by molar mass.

What was measured:
[1] = (§1) Selectivity index, ratio of CC50 for mouse J774A1 cells to IC50 for Leishmania donovani MHOM/IN/Dd8 amastigotes; type: functional, J774.A1
[2] = Cytotoxicity against mouse J774A1 cells; type: cell-based, J774.A1
How it was run: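 Mouse macrophage line J-774-A-1; cytotoxicity read by MTT assay.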

C-33-A = assay: Antiproliferative activity against human C33A cells by MTT assay; type: functional, cell-based
How it was run: (§2)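 Twofold serial dilutions of compound up to a highest concentration of 50 µg/mL; viability read by MTT assay; panel of DU145 prostate, MCF-7 breast, KB oral epidermal, C33A cervical carcinoma lines and non-cancerous VERO cells.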

MCF7 = assay: Antiproliferative activity against human MCF7 cells by MTT assay; type: functional, cell-based; how it was run: as §2
KB = assay: Antiproliferative activity against human KB cells by MTT assay; type: functional, cell-based; how it was run: as §2
Vero = assay: Antiproliferative activity against african green monkey Vero cells by MTT assay; type: cell-based; settings: Chlorocebus sabaeus; how it was run: as §2
Leishmania donovani [3] = assay: Antileishmanial activity against Leishmania donovani MHOM/IN/Dd8 amastigotes infected in mouse J774A1 cells assessed as luciferase activity after 48 hrs; type: functional, organism-based; settings: for IC50: MHOM/IN/Dd8, J774.A1, 48 h; for Activity: J774.A1
How it was run: (§3)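 L. donovani parasites transfected with firefly luciferase gene, maintained in medium 199 with 10% fetal calf serum, penicillin (50 U/ml) and streptomycin under G418 pressure; compounds tested at various concentrations against transgenic promastigotes and intracellular amastigotes; IC50 calculated by Probit analysis.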

Leishmania donovani [4] = assay: Antileishmanial activity against Leishmania donovani MHOM/IN/Dd8 promastigotes assessed as luciferase activity after 72 hrs; type: functional, organism-based; settings: MHOM/IN/Dd8, 72 h; how it was run: as §3
DU-145 = assay: Antiproliferative activity against human DU145 cells by MTT assay; type: functional, cell-based; how it was run: as §2
J774.A1 = assay: as §1; type: functional

IC50 (MCF7)	IC50 (KB)	IC50 (Leishmania donovani [3])	IC50 (Leishmania donovani [4])	IC50 (DU-145)	Compound	Ratio CC50/IC50 [1]	CC50 [2]	IC50 (C-33-A)	IC50 (Vero)	Activity (Leishmania donovani [3])	Ratio CC50/IC50 (J774.A1)
> 50 µg/mL	> 50 µg/mL	12.3 µg/mL (≈ 29.1 µM)	1.72 µg/mL (≈ 4.06 µM)	> 50 µg/mL	Fc1ccc(N2CCN(c3nc(-c4c[nH]c5ccccc45)c4ccccc4n3)CC2)cc1	1.9	23.4 µg/mL (≈ 55.3 µM)	> 50 µg/mL	> 50 µg/mL		
> 50 µg/mL	> 50 µg/mL	25.1 µg/mL (≈ 76.1 µM)	1.8 µg/mL (≈ 5.45 µM)	> 50 µg/mL	c1ccc2c(-c3c[nH]c4ccccc34)nc(N3CCOCC3)nc2c1	1.99	50.1 µg/mL (≈ 152 µM)	> 50 µg/mL	> 50 µg/mL		
> 50 µg/mL	> 50 µg/mL		0.25 µg/mL (≈ 0.657 µM)	> 50 µg/mL	COc1cc(OC)c(-c2nc(N3CCNCC3)nc3ccccc23)c(OC)c1			> 50 µg/mL	> 50 µg/mL	Toxic	
> 50 µg/mL	> 50 µg/mL		0.62 µg/mL (≈ 1.73 µM)	> 50 µg/mL	CN1CCN(c2nc(-c3cn(C)c4ccccc34)c3ccccc3n2)CC1		1.03 µg/mL (≈ 2.88 µM)	> 50 µg/mL	> 50 µg/mL	Toxic	
> 50 µg/mL	> 50 µg/mL	12.5 µg/mL (≈ 36.4 µM)	0.28 µg/mL (≈ 0.815 µM)	> 50 µg/mL	Cn1cc(-c2nc(N3CCNCC3)nc3ccccc23)c2ccccc21	1.28	16 µg/mL (≈ 46.6 µM)	> 50 µg/mL	> 50 µg/mL		
> 50 µg/mL	> 50 µg/mL		> 10 µg/mL	> 50 µg/mL	c1ccc2c(-c3c[nH]c4ccccc34)nc(N3CCCCC3)nc2c1			> 50 µg/mL	> 50 µg/mL		
					Sodium stilbogluconate						6.38
6 µg/mL (≈ 17.5 µM)	4.9 µg/mL (≈ 14.3 µM)	4.17 µg/mL (≈ 12.1 µM)	0.68 µg/mL (≈ 1.98 µM)	20.8 µg/mL (≈ 60.6 µM)	CN1CCN(c2nc(-c3c[nH]c4ccccc34)c3ccccc3n2)CC1	1.74	7.27 µg/mL (≈ 21.2 µM)	11.5 µg/mL (≈ 33.5 µM)	22.3 µg/mL (≈ 64.9 µM)		
> 50 µg/mL	> 50 µg/mL	5.11 µg/mL (≈ 14.6 µM)	0.624 µg/mL (≈ 1.78 µM)	> 50 µg/mL	COc1ccc(-c2nc(N3CCNCC3)nc3ccccc23)c(OC)c1	0.78	3.98 µg/mL (≈ 11.4 µM)	> 50 µg/mL	> 50 µg/mL		
					N=C(N)c1ccc(OCCCCCOc2ccc(C(=N)N)cc2)cc1 [PENTAMIDINE]	2.07					
> 50 µg/mL	> 50 µg/mL	12.4 µg/mL (≈ 31.6 µM)	6.2 µg/mL (≈ 15.7 µM)	> 50 µg/mL	COc1cc(OC)c(-c2nc(N3CCN(C)CC3)nc3ccccc23)c(OC)c1	>8.03	> 100 µg/mL	> 50 µg/mL	> 50 µg/mL		
14.1 µg/mL (≈ 42.8 µM)	4 µg/mL (≈ 12.1 µM)		0.56 µg/mL (≈ 1.7 µM)	12.5 µg/mL (≈ 37.9 µM)	c1ccc2c(-c3c[nH]c4ccccc34)nc(N3CCNCC3)nc2c1		3.11 µg/mL (≈ 9.44 µM)	8.2 µg/mL (≈ 24.9 µM)	8.9 µg/mL (≈ 27 µM)	Toxic	
> 50 µg/mL	> 50 µg/mL	4.28 µg/mL (≈ 11.7 µM)	3.79 µg/mL (≈ 10.4 µM)	> 50 µg/mL	COc1ccc(-c2nc(N3CCN(C)CC3)nc3ccccc23)c(OC)c1	4.21	18 µg/mL (≈ 49.4 µM)	> 50 µg/mL	> 50 µg/mL		
